Data set [1] deals with T1, 3',5'-cyclic-AMP phosphodiesterase 4B (Homo sapiens, UniProt Q07343). Put plainly: Inhibition of PDE4B (unknown origin) assessed as hydrolysis of [3H]-cGMP into [3H]-GMP incubated for 30 mins by scintillation of proximity assay. Particulars: in the assay text read “[3H]-cAMP into [3H]-AMP” for “[3H]-cGMP into [3H]-GMP”. The procedure, abridged: (§1)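 Scintillation proximity assay of [3H]-cAMP or [3H]-cGMP hydrolysis to [3H]-AMP or [3H]-GMP. Enzyme was diluted to 1–2 nM in 50 mM Tris pH 7.5, 8.3 mM MgCl2 and 1.7 mM EGTA. Reaction was started by adding enzyme, test solution and radiolabelled substrate, then incubated at 30 °C for 30 min and stopped with SPA beads. Run in duplicate.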

The subject of data set [2] is Mus musculus. The experiment in a line: Antiinflammatory activity against PMA-induced ICR mouse ear oedema model assessed as reduction in ear swelling at 1 mg/ear topically administered and measured after 4 hrs. Format: functional. Summed up: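 Male ICR mice, 8 weeks old. The sample was applied topically to the right ear at 1.0 mg/ear in ethanol before PMA. After 4 h the mice were killed by cervical dislocation and both ears were measured with a micrometer. Oedema was the thickness difference between the ears; inhibition was the percent reduction versus the model group.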

Data set [3] concerns the target T1, 3',5'-cyclic-AMP phosphodiesterase 4B. The experiment in a line: Inhibition of PDE4B (unknown origin) assessed as hydrolysis of [3H]-cAMP into [3H]-AMP incubated for 30 mins by scintillation of proximity assay.
Data set [4] has as its target cAMP and cAMP-inhibited cGMP 3',5'-cyclic phosphodiesterase 10A (Homo sapiens, UniProt Q9Y233). Put plainly: Inhibition of PDE10A (unknown origin). Summed up:
as §1

Data set [5] is filed under the species Homo sapiens. Put plainly: Selectivity index, ratio of IC50 for PDE1B (unknown origin) to IC50 for PDE4B (unknown origin).
Data set [6] has as its target cGMP-inhibited 3',5'-cyclic phosphodiesterase 3B (Homo sapiens, UniProt Q13370). Put plainly: Inhibition of PDE3B (unknown origin). The procedure, abridged: as §1
Data set [7] relates to Mus musculus. Put plainly: Antiinflammatory activity against calcipotriol-induced atopic dermatitis mouse model assessed as swelling inhibition by measuring thickness of left ear at 30 mg/kg for 14 days (RVB = 0.26 +/- 0.01 mm). Format: functional. Particulars: time 14 day. The procedure, abridged:
(§2)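 Ointment was applied to the dorsal side of the left ear twice daily (30 mg/kg) for 14 days; the normal group received ethanol. On day 17 the mice were anaesthetized with 10% chloral hydrate and ear thickness was measured with a micrometer. Percent inhibition of the inflammatory reaction was calculated against untreated animals.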

Data set [8] has as its system Mus musculus. Put plainly: Antiinflammatory activity against calcipotriol-induced atopic dermatitis mouse model assessed as swelling inhibition by measuring thickness of right ear at 30 mg/kg for 14 days (RVB = 0.55 +/- 0.06 mm). The conditions noted are these: time 14 day. Format: functional. The procedure, abridged:
as §2

The target of data set [9] is Dual specificity calcium/calmodulin-dependent 3',5'-cyclic nucleotide phosphodiesterase 1B (Homo sapiens, UniProt Q01064). The experiment in a line: Inhibition of PDE1B (unknown origin). Summed up: as §1
Data set [10] has as its target Dual specificity calcium/calmodulin-dependent 3',5'-cyclic nucleotide phosphodiesterase 1A (Homo sapiens, UniProt P54750). The experiment in a line: Inhibition of PDE1A (unknown origin). Summed up: as §1
Data set [11] is filed under the species Homo sapiens. Put plainly: Selectivity index, ratio of IC50 for PDE5A (unknown origin) to IC50 for PDE4B (unknown origin).
The subject of data set [12] is Mus musculus. The experiment in a line: Antiinflammatory activity against calcipotriol-induced atopic dermatitis mouse model assessed as swelling inhibition at 30 mg/kg for 14 days. Also on record: scale not given: the % may be the effect or the level left. Particulars: time 14 day. Format: functional. Summed up: as §2
For data set [13], the species on record is Homo sapiens. The experiment in a line: Selectivity index, ratio of IC50 for PDE7A (unknown origin) to IC50 for PDE4B (unknown origin).
For data set [14], the target named is cGMP-specific 3',5'-cyclic phosphodiesterase (Homo sapiens, UniProt O76074). Put plainly: Inhibition of PDE5A (unknown origin). Summed up: as §1
The species named for data set [15] is Homo sapiens. The experiment in a line: Selectivity index, ratio of IC50 for PDE1C (unknown origin) to IC50 for PDE4B (unknown origin).
Data set [16] addresses cGMP-dependent 3',5'-cyclic phosphodiesterase (Homo sapiens, UniProt O00408). Put plainly: Inhibition of PDE2A (unknown origin). The procedure, abridged: as §1
The species entered for data set [17] is Homo sapiens. The experiment in a line: Selectivity index, ratio of IC50 for PDE3A (unknown origin) to IC50 for PDE4B (unknown origin).
Data set [18] concerns the target High affinity 3',5'-cyclic-AMP phosphodiesterase 7A (Homo sapiens, UniProt Q13946). The experiment in a line: Inhibition of PDE7A (unknown origin). Summed up: as §1
For data set [19], the species on record is Homo sapiens. Put plainly: Selectivity index, ratio of IC50 for PDE1A (unknown origin) to IC50 for PDE4B (unknown origin).
The species named for data set [20] is Homo sapiens. The experiment in a line: Selectivity index, ratio of IC50 for PDE10A (unknown origin) to IC50 for PDE4B (unknown origin).
Data set [21] in a line: Phototoxicity in albino guinea pig assessed as necrosis at 10 mg/kg topical treatment irradiated with 4.2 mw/cm2 UVA for 40 mins and measured after 24 hrs day of light irradiation by H and E staining based microscopic analysis. Format: organism-based, Cavia porcellus. The conditions noted are these: in vivo, topical_or_ocular, in the assay text read “72 hrs” for “24 hrs”. Summed up: (§3)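 Albino guinea pigs (250–300 g) were randomized into 5 groups. Four 2 cm × 2 cm depilated areas beside the spine were prepared 24 h before dosing, and 0.2 mL of test substance was applied. Animals were restrained and exposed to UVA for 40 min. Erythema, eschar and oedema were scored visually at 1, 24, 48 and 72 h. Skin taken at 72 h was formalin-fixed, H&E-stained and read by a pathologist.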

Data set [22] has as its target Dual specificity calcium/calmodulin-dependent 3',5'-cyclic nucleotide phosphodiesterase 1C (Homo sapiens, UniProt Q14123). Put plainly: Inhibition of PDE1C (unknown origin). The procedure, abridged: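 For PDE1A, PDE1B and PDE1C, the reaction buffer was also supplemented with 0.2 mM CaCl2 and […]. Otherwise the same SPA run as the other PDEs: [3H]-nucleotide hydrolysis at 30 °C for 30 min, in duplicate.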

Data set [23] addresses cGMP-inhibited 3',5'-cyclic phosphodiesterase 3A (Homo sapiens, UniProt Q14432). Put plainly: Inhibition of PDE3A (unknown origin). The procedure, abridged:
as §1

Data set [24] has as its target T1, 3',5'-cyclic-AMP phosphodiesterase 4B. The experiment in a line: Inhibition of PDE4B (unknown origin). Summed up:
as §1

Data set [25] can be described thus: Phototoxicity in albino guinea pig assessed as infiltration of inflammatory cells at 10 mg/kg topical treatment irradiated with 4.2 mw/cm2 UVA for 40 mins and measured after 24 hrs day of light irradiation by H and E staining based microscopic analysis. Format: organism-based, Cavia porcellus. The conditions noted are these: in vivo, topical_or_ocular, in the assay text read “72 hrs” for “24 hrs”. Summed up: as §3

The species named for data set [26] is Homo sapiens. Put plainly: Selectivity index, ratio of IC50 for PDE2A (unknown origin) to IC50 for PDE4B (unknown origin).
The species entered for data set [27] is Homo sapiens. Put plainly: Selectivity index, ratio of IC50 for PDE3B (unknown origin) to IC50 for PDE4B (unknown origin).

Each structure is given as a SMILES string. pIC50: −log10 of the molar value.

T1 sequence (Q07343 whole entry): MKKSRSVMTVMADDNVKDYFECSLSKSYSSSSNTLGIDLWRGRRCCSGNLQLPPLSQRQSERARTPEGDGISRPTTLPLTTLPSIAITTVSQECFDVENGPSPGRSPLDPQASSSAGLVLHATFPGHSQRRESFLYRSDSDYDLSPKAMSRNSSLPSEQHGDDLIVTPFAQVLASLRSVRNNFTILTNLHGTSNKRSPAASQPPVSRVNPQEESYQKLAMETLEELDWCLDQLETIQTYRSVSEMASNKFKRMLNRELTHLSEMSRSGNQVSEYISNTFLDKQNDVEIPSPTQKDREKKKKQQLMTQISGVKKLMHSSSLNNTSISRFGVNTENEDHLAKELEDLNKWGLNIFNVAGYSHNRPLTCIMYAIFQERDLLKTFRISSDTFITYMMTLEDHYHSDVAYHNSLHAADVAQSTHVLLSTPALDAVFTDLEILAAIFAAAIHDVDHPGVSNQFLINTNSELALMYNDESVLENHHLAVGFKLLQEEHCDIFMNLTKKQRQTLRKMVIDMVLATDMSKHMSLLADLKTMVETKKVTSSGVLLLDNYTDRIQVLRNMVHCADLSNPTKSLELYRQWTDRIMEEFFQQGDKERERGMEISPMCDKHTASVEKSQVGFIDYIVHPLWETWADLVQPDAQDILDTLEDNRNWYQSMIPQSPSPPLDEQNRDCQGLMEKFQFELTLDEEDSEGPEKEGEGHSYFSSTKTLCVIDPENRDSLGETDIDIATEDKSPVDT
cAMP and cAMP-inhibited cGMP 3',5'-cyclic phosphodiesterase 10A, sequence (Q9Y233 whole entry): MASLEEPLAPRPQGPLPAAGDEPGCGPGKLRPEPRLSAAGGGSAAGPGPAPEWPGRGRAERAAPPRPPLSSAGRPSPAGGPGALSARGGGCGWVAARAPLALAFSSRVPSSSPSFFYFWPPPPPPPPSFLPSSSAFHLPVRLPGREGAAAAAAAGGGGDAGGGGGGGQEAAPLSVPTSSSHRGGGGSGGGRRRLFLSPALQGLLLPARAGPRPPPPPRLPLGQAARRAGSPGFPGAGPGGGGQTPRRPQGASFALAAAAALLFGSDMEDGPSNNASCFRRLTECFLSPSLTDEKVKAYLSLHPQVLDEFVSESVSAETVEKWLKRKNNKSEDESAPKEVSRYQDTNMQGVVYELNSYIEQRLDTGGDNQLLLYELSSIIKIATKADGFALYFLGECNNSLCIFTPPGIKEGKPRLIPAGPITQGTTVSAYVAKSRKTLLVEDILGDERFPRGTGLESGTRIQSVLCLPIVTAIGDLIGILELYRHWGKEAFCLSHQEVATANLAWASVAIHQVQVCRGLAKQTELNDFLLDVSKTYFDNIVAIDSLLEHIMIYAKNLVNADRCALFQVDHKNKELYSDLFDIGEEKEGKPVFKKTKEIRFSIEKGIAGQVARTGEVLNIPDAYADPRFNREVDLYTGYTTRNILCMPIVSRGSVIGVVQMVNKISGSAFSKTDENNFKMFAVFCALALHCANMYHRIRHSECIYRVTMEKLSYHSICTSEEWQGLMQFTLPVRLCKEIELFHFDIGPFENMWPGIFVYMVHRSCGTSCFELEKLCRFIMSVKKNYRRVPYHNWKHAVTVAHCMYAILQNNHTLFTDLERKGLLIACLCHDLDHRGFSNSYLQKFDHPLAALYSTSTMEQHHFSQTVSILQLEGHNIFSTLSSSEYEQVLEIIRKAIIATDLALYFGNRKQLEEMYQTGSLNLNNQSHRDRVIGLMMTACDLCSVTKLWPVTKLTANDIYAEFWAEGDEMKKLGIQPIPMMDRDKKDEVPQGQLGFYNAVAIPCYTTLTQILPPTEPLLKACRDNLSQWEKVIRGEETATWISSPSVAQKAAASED
Dual specificity calcium/calmodulin-dependent 3',5'-cyclic nucleotide phosphodiesterase 1B, sequence (Q01064 whole entry): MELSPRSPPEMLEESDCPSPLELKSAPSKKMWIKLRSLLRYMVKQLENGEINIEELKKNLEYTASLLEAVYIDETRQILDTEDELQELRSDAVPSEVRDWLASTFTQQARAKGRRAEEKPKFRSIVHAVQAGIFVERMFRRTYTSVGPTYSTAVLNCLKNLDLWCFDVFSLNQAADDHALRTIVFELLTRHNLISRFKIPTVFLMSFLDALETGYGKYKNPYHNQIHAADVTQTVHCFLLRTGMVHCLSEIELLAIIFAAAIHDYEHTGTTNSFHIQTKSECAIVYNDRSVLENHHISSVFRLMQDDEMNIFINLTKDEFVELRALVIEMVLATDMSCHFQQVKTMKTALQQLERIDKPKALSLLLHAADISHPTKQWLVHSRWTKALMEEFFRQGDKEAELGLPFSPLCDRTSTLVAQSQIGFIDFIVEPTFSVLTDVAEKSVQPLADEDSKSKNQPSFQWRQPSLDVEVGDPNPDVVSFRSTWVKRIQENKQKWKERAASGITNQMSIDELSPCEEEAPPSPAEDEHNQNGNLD
cGMP-dependent 3',5'-cyclic phosphodiesterase, sequence (O00408 whole entry): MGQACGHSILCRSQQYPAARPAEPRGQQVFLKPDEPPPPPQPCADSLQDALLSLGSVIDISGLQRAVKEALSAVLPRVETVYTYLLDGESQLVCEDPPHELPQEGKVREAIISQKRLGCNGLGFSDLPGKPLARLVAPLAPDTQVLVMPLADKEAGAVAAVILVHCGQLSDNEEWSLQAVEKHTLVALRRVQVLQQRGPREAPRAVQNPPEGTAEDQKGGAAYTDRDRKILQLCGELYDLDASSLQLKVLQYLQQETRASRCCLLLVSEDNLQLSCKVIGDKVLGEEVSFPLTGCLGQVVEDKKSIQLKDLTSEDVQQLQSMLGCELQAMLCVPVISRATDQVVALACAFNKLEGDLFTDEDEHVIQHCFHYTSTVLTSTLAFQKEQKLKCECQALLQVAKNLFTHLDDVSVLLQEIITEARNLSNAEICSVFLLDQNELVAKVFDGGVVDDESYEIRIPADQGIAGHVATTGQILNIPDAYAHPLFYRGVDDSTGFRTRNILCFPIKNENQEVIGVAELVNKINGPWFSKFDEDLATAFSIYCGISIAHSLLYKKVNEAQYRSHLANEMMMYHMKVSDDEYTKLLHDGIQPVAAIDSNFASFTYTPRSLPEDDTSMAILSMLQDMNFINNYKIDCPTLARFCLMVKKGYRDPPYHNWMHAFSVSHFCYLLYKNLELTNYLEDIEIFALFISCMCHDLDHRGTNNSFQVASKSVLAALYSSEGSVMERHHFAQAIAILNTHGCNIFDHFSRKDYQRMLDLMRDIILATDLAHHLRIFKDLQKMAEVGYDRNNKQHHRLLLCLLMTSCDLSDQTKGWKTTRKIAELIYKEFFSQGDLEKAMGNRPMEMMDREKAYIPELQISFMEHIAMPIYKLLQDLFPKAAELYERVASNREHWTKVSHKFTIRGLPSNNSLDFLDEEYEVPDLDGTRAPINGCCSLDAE
cGMP-inhibited 3',5'-cyclic phosphodiesterase 3A, sequence (Q14432 whole entry): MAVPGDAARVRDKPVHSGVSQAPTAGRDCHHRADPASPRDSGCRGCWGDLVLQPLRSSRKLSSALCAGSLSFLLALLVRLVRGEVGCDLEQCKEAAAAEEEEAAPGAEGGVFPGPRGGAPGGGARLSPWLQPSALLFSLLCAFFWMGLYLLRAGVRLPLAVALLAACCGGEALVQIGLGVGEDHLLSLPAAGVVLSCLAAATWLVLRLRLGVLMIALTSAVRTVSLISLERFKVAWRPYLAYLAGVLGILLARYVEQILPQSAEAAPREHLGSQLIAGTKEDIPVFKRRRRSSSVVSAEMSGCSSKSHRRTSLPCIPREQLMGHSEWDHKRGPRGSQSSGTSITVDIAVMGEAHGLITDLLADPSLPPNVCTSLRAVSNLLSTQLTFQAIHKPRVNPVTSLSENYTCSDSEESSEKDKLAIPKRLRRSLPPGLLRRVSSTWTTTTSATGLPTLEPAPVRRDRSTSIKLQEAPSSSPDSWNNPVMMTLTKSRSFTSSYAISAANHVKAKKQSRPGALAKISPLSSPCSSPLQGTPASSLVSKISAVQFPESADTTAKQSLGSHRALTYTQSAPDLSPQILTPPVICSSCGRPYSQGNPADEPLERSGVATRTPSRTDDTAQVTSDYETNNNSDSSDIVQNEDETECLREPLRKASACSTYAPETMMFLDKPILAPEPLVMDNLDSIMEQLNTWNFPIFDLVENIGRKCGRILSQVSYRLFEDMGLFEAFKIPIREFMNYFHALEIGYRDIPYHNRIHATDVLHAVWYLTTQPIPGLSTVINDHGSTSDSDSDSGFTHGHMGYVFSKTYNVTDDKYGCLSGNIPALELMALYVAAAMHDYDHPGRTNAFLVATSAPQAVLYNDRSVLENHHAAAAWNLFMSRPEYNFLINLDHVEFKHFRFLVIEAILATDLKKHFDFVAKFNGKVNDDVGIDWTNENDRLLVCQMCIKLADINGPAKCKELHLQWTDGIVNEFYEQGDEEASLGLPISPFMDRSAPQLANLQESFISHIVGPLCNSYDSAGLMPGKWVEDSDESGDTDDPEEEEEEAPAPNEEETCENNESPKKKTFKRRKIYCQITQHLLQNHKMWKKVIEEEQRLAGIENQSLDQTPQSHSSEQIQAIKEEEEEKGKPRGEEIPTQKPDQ
Dual specificity calcium/calmodulin-dependent 3',5'-cyclic nucleotide phosphodiesterase 1A, sequence (P54750 whole entry): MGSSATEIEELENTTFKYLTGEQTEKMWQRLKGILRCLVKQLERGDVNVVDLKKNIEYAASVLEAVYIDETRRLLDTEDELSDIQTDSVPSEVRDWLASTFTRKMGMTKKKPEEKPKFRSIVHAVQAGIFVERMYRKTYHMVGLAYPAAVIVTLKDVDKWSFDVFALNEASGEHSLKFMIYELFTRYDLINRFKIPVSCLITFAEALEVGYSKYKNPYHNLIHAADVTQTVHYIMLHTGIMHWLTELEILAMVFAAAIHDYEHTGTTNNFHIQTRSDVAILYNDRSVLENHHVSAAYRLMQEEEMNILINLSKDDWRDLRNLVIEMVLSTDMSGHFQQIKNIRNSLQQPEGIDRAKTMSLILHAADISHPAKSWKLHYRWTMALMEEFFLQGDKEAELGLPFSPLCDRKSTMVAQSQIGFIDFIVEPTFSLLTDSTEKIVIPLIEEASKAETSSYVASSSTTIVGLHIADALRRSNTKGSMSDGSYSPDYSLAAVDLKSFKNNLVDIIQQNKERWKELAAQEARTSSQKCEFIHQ

On to `COC(=O)c1cccc2cc(Oc3ccc4c(c3)COB4O)ccc12`, for which, in data set [1], the pIC50 is 7.66.

In the case of `O=c1ccoc2cc(Oc3ccc4c(c3)COB4O)ccc12`, the negative logarithm of the IC50 (pIC50) in [1] is 7.72.

Take `COC(=O)c1cc(Oc2ccc3c(c2)COB3O)nc2ccccc12`: the negative logarithm of the IC50 (pIC50) in data set [1] is 8.08. Also, in the data set on Mus musculus [2], the “inhibition (INH)” value turned out to be 30.6%.

For `CC(=O)c1ccc2nc(Oc3ccc4c(c3)COB4O)ccc2c1`, the “inhibition (INH)” value with Mus musculus [2] is listed as 34.09%. Besides, in data set [3], the negative-log IC50 (pIC50) is 8.45.

Take `COC(=O)c1ccc2nc(Oc3ccc4c(c3)COB4O)ccc2c1`: the negative-log IC50 (pIC50) in data set [1] was 7.97. Moreover, the “inhibition (INH)” value in the data set on Mus musculus [2] was 54.72%.

For `N#Cc1ccc(Oc2ccc3c(c2)COB3O)cc1` [CRISABOROLE], the negative logarithm of the IC50 (pIC50) in data set [4] is 4.01; in [1], 7.24; in [6], 4.23; in data set [9], 4.75; in data set [10], 5.25; in data set [14], 4.25. Further, the negative logarithm of the IC50 (pIC50) in data set [16] is 5.44; in data set [18], 5.69; in [22], 4.15; in data set [23] it was 4.19; in data set [24] it was 7.15. Also, the Ratio IC50 stood at 271 in the data set listed under Homo sapiens [5]; 850 in the data set listed under Homo sapiens [11]; 31 in the data set listed under Homo sapiens [13]; 1080 in the data set listed under Homo sapiens [15]; 970 in the data set listed under Homo sapiens [17]; 85 in the data set filed under Homo sapiens [19]. In addition, the Ratio IC50 in the data set listed under Homo sapiens [20] was determined as 1480; in the data set filed under Homo sapiens [26], 55; in the data set listed under Homo sapiens [27], 891. For the same compound, the Activity is listed as 0.29 mm with Mus musculus [7]; 0.37 mm in the data set with Mus musculus [8]; 32.5% in the data set with Mus musculus [12]; “Non-Toxic” in data set [21]; “Non-Toxic” in data set [25]. The “inhibition (INH)” value in the data set with Mus musculus [2] is given as 43.55%.

In the case of `COC(=O)c1cccc2nc(Oc3ccc4c(c3)COB4O)ccc12`, the negative logarithm of the IC50 (pIC50) in data set [1] is 8.19. For the same compound, the “inhibition (INH)” value with Mus musculus [2] is on record as 55.62%.

By pIC50 is commonly meant the negative decadic logarithm of the IC50, by convention in mol/L.

These data come from ChEMBL document CHEMBL4813940, “Design, synthesis and biological evaluation of novel benzoxaborole derivatives as potent PDE4 inhibitors for topical treatment of atopic dermatitis” (Eur J Med Chem, 2021).
